High-throughput results from PubChem.
Compounds with a hit are over-represented: about 0.98% of the library has one in this group of screens.
Yeast lifespan up – yeast lifespan extension; inhibition of the nicotinamide effect, % at 10 µM; S. cerevisiae growth with nicotinamide, OD615; deaD strain in restrictive glucose medium; hit rate 0.68% among 130,000;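 active means inhibition above a set limit, placed 3 SD over the median of all compounds, cut at about 26% in these data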;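 further: 0% = nicotinamide-treated wells and 100% = cells grown without nicotinamide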
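System: DeaD-strain S. cerevisiae / Buffer or medium: CSMM-D, restrictive glucose (dextrose) synthetic minimal medium / Probe or stimulus: nicotinamide, 1.5 mM, co-present with compound / Compound: one concentration, 10 µM, DMSO 0.25% / Incubation: 48 h compound exposure at 30 °C, humidified / Technique: optical density (absorbance) at 615 nm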
S1P3 antag – S1P3 (human) receptor antagonism; Q99500; inhibition, % at 4.98 µM; CHO S1P3 NFAT-BLA reporter, FRET fluorescence, antagonist mode; hit rate 0.27% among 170,000; AID 485;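 active means inhibition above the plate cutoff, the mean inhibition of test wells on that plate plus 3 SD, cut at about 28% in these data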;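 further: cells challenged with S1P at its EC80 of 0.8 µM; blue over green emission ratio from cleaved BLA substrate after 4 h stimulation; 0% = S1P-stimulated wells and 100% = unstimulated DMSO-only wells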
Target sequence (Q99500 whole entry, looked up): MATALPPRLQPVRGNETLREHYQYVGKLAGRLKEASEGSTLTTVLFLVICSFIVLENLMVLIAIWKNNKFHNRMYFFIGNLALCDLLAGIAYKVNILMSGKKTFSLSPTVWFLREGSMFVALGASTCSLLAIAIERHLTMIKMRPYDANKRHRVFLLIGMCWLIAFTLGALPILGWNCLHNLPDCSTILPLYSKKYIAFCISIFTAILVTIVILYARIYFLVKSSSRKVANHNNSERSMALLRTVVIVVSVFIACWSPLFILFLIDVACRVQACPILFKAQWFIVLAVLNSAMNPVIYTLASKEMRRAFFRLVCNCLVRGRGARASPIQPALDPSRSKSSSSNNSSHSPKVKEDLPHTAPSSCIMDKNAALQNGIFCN
BB579 growth dn – reduces growth of yeast BB579 in restrictive medium; S. cerevisiae BB579 growth, OD615, 48 h; inhibition, % at 10 µM; hit rate 0.51% among 140,000;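 active means inhibition above a set limit, 3 SD over the mean compound inhibition, cut at about 44% in these data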
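Test system: DeaD yeast strain BB579 / Buffer or medium: restrictive glucose-based CSMM-D medium / Doses: single 10 µM dose / Schedule: 4 h cell preincubation, 48 h compound exposure, 30 °C humidified / Technique: culture absorbance at 615 nm / Controls: amphotericin B positive control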
The depositor's hits bear a star; / = no result shown.

SMILES | Yeast lifespan up | S1P3 antag | BB579 growth dn
Cc1ccc(C(=O)NCCOc2cccc(C)c2)cc1 | / | 3 | /
COC(=O)[C@@H](NC(=O)CCc1nnc(-c2ccsc2)o1)C(C)C | / | -8 | /
CCNC(=O)C(C)Oc1ccc(Cl)cc1Cl (stereo unspecified) | / | -8 | /
O=C(NCc1ccc(F)cc1)C1CCN(C(=O)NCc2ccccc2)CC1 | -5 | 6 | -5
COc1ccc(OC)c(NC(=O)CN(c2ccc(C(C)C)cc2)S(=O)(=O)c2c(C)noc2C)c1 | -7 | 54* | 11
COc1ccc(-c2cc(=O)c3cc(OC)ccc3[nH]2)cc1 | 4 | -11 | -12
Cc1ccc(N=Nc2ccc(O)c3ncccc23)cc1C | / | 6 | /
Cc1oc2c(c1C(=O)c1ccc(Cl)cc1)C(=O)C(=O)c1ccccc1-2 | 1 | / | 5
COCCSc1nnc(NC(=O)c2ccc(NC(=O)C(C)C)cc2)s1 | / | -6 | /
O=C1OC2(CCCCC2)OC(=O)C1=CNc1nc2ccccc2s1 | 69* | / | -42
CC(=O)Nc1cc(OC(C)=O)c2nonc2c1OC(C)=O | / | 54* | /
CCn1ccnc1CN(C)C(=O)CC1C(=O)NCCN1Cc1c(F)cccc1Cl (stereo unspecified) | / | -22 | /
Cc1cc(C(=O)CN2C(=O)NC(C)(CC(C)C)C2=O)c(C)n1-c1ccc2c(c1)OCO2 (stereo unspecified) | 65* | 3 | -21
CCOC(=O)c1[nH]c2cc(OC)c(OC)cc2c1NC(=O)C(C)N1CCN(Cc2ccccc2)CC1 (stereo unspecified) | -16 | / | 7
Nc1ccc(Br)cc1C(NCC(=O)O)c1ccccc1 (stereo unspecified) | / | -15 | /
Cc1ccccc1Cn1nc(C)c(NC(=O)c2cc(-c3cccs3)on2)c1C | 1 | 12 | -26
O=C(NNC(=S)NC(=O)c1cccs1)c1ccc(NC(=O)c2ccccc2)cc1 | 1 | 11 | -26
O=C(Nc1ccc(Cc2ccncc2)cc1)c1cc(F)c(F)cc1Cl | / | 24 | /
COc1ccc(C(=O)NC(C(=O)NCC2CCCO2)C(C)C)cc1 (stereo unspecified) | / | -23 | /
O=S(=O)(Nc1nc2ccccc2nc1Cl)c1ccccc1 | 30* | -16 | -4
Cc1onc(-c2ccccc2)c1C(=O)N1CCCN2C(=O)c3ccccc3C21 (stereo unspecified) | / | -2 | /
Clc1cccc(Cl)c1Cn1cc(Br)cn1 | -17 | / | -30
Cc1cccc(NC(=O)c2ccc(CN3CCc4ccccc4C3)cc2)c1C | / | -33 | /
COc1ccc(NC(C)=O)cc1NC(=O)c1ccc(Cl)cc1 | / | -9 | /
CC(=O)C1=C(C)OC(N)=C(C#N)C1c1cccnc1 (stereo unspecified) | / | -11 | /
SMILES | Yeast lifespan up | S1P3 antag | BB579 growth dn
C=CCN(CC=C)c1cnn(-c2nc3ccccc3[nH]2)c(=O)c1Cl | 10 | / | -43
CCC(=O)N1CCN(CCN=CC2=C(O)CC(c3cccs3)CC2=O)CC1 (stereo unspecified) | 53* | 3 | -28
CC(C)Oc1nc(-c2ccc(Cl)cc2)nc2ccccc12 | / | -4 | /
CN(C)c1ccc(/C=C/c2cccc[n+]2[O-])cc1 | / | -3 | /
CCC(=O)N1CCN(c2ccccc2NC(=O)Cc2ccccc2)CC1 | -8 | -16 | -49
CC(C)Oc1ccc(C2CC(=O)N(c3cccc(C(=O)O)c3)C2=O)cc1 (stereo unspecified) | -5 | 5 | -18
CCCCN(C(=O)c1cccc2c(=O)c(C)c(-c3ccccc3)oc12)c1ccccc1 | 29* | -7 | -24
NC(=O)C1=C[C@@H](c2ccc(C(F)(F)F)cc2)C[C@@H](OCCCCO)O1 | / | -14 | /
COc1ccc(/C(N)=N/OC(=O)COc2ccccc2Cl)cc1 | -4 | 4 | -16
O=C(CSC1=NCCN1)NC1CCCCCC1 | -8 | / | -39
CN(C)Cc1c(O)ccc2c3c(c(=O)oc12)CCCCC3 | 22 | / | -24
COc1ccc(-c2nc(SCc3ccccc3)n(S(C)(=O)=O)n2)cc1 | -6 | / | -11
C=C(C)COc1ccc(-c2[nH]ncc2-c2ccccc2)c(O)c1 | -17 | / | 88*
Cn1cc(C(=O)NCCO)c(=O)c2ccccc21 | / | 10 | /
COc1ccc(-c2nc3ccccc3c(=O)n2N)cc1 | -22 | / | -4
O=S(=O)(Nc1ccc(-c2nc3ccccc3o2)cc1)c1ccccc1 | -7 | -19 | 46*
CCOc1ccccc1Nc1ncnc2c1cnn2-c1ccccc1 | / | 113* | /
CN(c1ccccc1)C1CCCCC1NS(=O)(=O)c1ccc(Cl)cc1 (stereo unspecified) | 36* | 0 | 11
CCn1c(=O)c2c(O)cc(=O)oc2c2ccccc21 | 42* | / | -2
O=[N+]([O-])c1c(NCCCO)cc(Sc2nc3ccccc3s2)c2nonc12 | -16 | / | 6
CCC(C)Sc1nnc(Cc2cc(=O)[nH]c(=O)[nH]2)n1-c1ccc(OC)cc1 (stereo unspecified) | -8 | -21 | -1
COCCn1c(C)cc(C(=O)COc2ncnc3ccc(Br)cc23)c1C | / | -2 | /
CC(=O)c1cccc(NC(=O)Cc2cccs2)c1 | -12 | 12 | -23
Cc1cccc(OCCCOc2cccc3cccnc23)c1C | -28 | / | 73*
COc1cc(-c2n[nH]c(=S)n2/N=C/c2cccn2C)cc(OC)c1OC | / | -19 | /
SMILES | Yeast lifespan up | S1P3 antag | BB579 growth dn
CC(C)(C)NC(=O)C(c1c[nH]c2ccccc12)N(C(=O)Cn1nnc(-c2ccc(Cl)cc2)n1)c1ccccc1F (stereo unspecified) | -3 | -7 | -41
Cc1ccc(NC(=O)CN(c2ccc(Cl)cc2)S(=O)(=O)c2cc([N+](=O)[O-])ccc2Cl)c(C)c1 | / | 0 | /
Cc1cc(C)nc(N/N=C/c2ccc(N3CCOCC3)cc2)n1 | / | 5 | /
CN1CCN(C(=O)C2=C[C@@H](C3CC3)C[C@@H](OCc3ccc(CO)cc3)O2)CC1 | / | -5 | /
O=C(CN1C(=O)C2C3C=CC(C3)C2C1=O)Nc1nncs1 (stereo unspecified) | / | -8 | /
CCCCn1[nH]c(-c2ccccc2)cc1=O | 32* | 16 | -22
Cc1cc(C)cc(NC(=O)/C=C/c2ccc([N+](=O)[O-])s2)c1 | 8 | -2 | -20
O=C(OCc1ccc([N+](=O)[O-])cc1)C1CCN(S(=O)(=O)c2ccccc2)CC1 | 0 | 0 | -28
O=C1CCCN1CN1CCCCC1 | -8 | 22 | -9
Cc1cc(C)c(Nc2cc(S(=O)(=O)O)c(N)c3c2C(=O)c2ccccc2C3=O)c(C)c1 | 35* | -2 | -71
O=C(C[n+]1cccc(/C=N/O)c1)N1CCCc2ccccc21 | / | 6 | /
O=c1c(-c2ccc(Cl)cc2)[n+]([O-])c2ccccc2n1O | -15 | / | 100*
CCOc1ccc(NC(=O)CSc2nnc(-c3ccccc3Cl)n2Cc2ccco2)cc1 | -25 | 1 | -48
CCCn1c(C(C)NC(C)=O)nc2ccccc21 (stereo unspecified) | -2 | -13 | 44*
CCOC(=O)C1=Nc2ccccc2C1=[N+]=[N-] | -20 | / | 100*
NC(=O)COC(=O)c1cc(=O)[nH]c2ccccc12 | / | -14 | /
CCOCCCNC(=O)c1ccc(Br)cc1 | -25 | / | 47*
CC(C1CC1)N(Cc1ccccc1)C(=S)Nc1cccc(C(F)(F)F)c1 (stereo unspecified) | 31* | 15 | -33
CNc1ccccc(-c2ccc3ccccc3n2)c1=O | 32* | -3 | -14
COC(=O)COc1ccc(C2Nc3c(Cl)ccc(C(=O)O)c3C3C=CCC32)cc1 (stereo unspecified) | / | -9 | /
CCc1ccc2c(c1)CCCN2C(=O)c1ccccc1C(=O)O | 34* | -12 | -42
CCOC(=O)CSC(=S)NC(=O)c1ccc(OC)cc1 | 40* | -3 | -49
